Experiment [1] deals with Receptor-type tyrosine-protein phosphatase F (Homo sapiens) (UniProt P10586). Nature of the experiment: Inhibition of LAR (unknown origin) at 20 ug/ml using pNPP as substrate. A digest of the protocol:
(§1)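 Single-point screen at 20 µg/mL of compound against each phosphatase (LAR, SHP-1, SHP-2), with pNPP hydrolysis as the read-out.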

The target in experiment [2] is T1, Tyrosine-protein phosphatase non-receptor type 2 (Homo sapiens, UniProt P17706).
T1 sequence (P17706 whole entry): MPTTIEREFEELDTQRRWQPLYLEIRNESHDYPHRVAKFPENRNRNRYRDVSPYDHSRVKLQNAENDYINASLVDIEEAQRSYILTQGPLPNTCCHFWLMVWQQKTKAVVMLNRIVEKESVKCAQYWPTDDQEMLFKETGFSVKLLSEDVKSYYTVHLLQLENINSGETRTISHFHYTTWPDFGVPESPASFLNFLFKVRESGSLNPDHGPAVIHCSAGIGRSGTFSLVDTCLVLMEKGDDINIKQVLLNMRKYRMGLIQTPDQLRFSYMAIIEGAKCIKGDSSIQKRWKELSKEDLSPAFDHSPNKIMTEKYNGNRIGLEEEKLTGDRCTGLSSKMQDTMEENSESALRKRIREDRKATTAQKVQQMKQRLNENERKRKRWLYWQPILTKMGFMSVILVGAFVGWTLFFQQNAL
Nature of the experiment: Inhibition of TCPTP (unknown origin) using pNPP as substrate.

The target of experiment [3] is T2, Tyrosine-protein phosphatase non-receptor type 1 (Homo sapiens) (UniProt P18031).
T2 sequence (whole entry): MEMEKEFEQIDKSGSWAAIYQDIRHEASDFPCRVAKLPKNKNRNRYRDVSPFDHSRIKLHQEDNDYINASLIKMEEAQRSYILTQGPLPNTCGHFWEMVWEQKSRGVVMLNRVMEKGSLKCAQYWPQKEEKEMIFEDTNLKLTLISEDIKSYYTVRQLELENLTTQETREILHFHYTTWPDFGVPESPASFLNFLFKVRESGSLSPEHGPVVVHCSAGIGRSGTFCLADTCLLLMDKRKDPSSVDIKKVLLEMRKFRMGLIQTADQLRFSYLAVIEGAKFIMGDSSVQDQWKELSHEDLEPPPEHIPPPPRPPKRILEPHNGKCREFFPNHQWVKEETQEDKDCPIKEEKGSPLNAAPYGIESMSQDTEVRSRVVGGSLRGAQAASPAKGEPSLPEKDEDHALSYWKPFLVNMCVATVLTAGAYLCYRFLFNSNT
Nature of the experiment: Potency index, ratio of IC50 for oleanolic acid to IC50 for test compound for inhibition of PTP1B (unknown origin) using pNPP as substrate. A digest of the protocol:
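Both IC50 values come from dose-response inhibition of PTP1B with pNPP as substrate, fitted by regression (mean ± SD, n = 3). The ratio divides the IC50 of the reference PTP1B inhibitor by that of the test compound.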

Experiment [4] has as its target T3, Tyrosine-protein phosphatase non-receptor type 1 (Homo sapiens, UniProt P18031).
T3 sequence (P18031 whole entry): T2 sequence (whole entry)
Nature of the experiment: Inhibition of PTP1B (unknown origin) using pNPP as substrate.

Experiment [5] concerns the target T2, Tyrosine-protein phosphatase non-receptor type 1 (Homo sapiens). Nature of the experiment: Time dependent inhibition of PTP1B (unknown origin) using pNPP as substrate.
Experiment [6] deals with T3, Tyrosine-protein phosphatase non-receptor type 1. Nature of the experiment: Competitive type inhibition of PTP1B (unknown origin) using pNPP as substrate by Lineweaver-Burk plot analysis.
The target of experiment [7] is T4, M-phase inducer phosphatase 2 (Homo sapiens, UniProt P30305).
T4 sequence (P30305 whole entry): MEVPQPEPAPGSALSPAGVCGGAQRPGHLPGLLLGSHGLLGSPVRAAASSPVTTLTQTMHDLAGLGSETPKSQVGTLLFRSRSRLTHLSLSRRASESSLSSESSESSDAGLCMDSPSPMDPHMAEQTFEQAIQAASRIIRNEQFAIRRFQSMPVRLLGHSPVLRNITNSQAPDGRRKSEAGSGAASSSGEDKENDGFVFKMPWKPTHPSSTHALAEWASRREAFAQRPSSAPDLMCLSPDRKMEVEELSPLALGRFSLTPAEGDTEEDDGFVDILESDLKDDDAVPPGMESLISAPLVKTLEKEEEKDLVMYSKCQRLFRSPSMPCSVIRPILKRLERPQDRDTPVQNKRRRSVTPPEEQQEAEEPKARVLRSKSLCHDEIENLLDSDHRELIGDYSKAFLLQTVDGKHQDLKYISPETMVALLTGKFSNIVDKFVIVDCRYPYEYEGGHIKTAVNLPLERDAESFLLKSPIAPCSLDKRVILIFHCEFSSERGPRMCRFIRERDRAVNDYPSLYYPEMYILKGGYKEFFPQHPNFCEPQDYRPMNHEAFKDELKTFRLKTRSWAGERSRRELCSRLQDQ
Nature of the experiment: Inhibition of CDC25B (unknown origin) using pNPP as substrate. The method, boiled down:
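Same pNPP-substrate phosphatase assay as for PTP1B, applied for selectivity. Compounds were first screened at 20 μg/mL, then tested over a dose range. IC50 was obtained by regression analysis and reported as mean ± SD of three replications. Oleanolic acid served as the positive control.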

Experiment [8] concerns the target Tyrosine-protein phosphatase non-receptor type 6 (Homo sapiens, UniProt P29350). Nature of the experiment: Inhibition of SHP1 (unknown origin) at 20 ug/ml using pNPP as substrate. A digest of the protocol: as §1
Experiment [9] addresses T5, Tyrosine-protein phosphatase non-receptor type 11 (Homo sapiens) (UniProt Q06124).
T5 sequence (whole entry): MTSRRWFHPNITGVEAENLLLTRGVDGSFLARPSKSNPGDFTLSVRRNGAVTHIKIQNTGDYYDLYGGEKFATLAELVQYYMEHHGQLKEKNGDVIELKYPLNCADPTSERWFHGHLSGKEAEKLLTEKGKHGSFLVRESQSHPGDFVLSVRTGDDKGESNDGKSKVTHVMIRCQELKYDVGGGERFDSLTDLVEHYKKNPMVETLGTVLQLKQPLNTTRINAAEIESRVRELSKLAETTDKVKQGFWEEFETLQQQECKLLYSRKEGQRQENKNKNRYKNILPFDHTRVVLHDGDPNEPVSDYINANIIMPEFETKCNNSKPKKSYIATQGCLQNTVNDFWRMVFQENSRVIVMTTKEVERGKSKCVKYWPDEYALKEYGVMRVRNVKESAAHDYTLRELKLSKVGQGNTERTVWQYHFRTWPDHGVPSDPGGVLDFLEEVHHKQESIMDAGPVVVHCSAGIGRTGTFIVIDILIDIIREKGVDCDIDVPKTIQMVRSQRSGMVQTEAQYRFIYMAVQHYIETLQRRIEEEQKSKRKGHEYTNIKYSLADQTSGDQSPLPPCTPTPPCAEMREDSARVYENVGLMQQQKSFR
Nature of the experiment: Inhibition of SHP2 (unknown origin) at 20 ug/ml using pNPP as substrate. A digest of the protocol: as §1

The species entered for experiment [10] is Homo sapiens. Nature of the experiment: Selectivity index, ratio of IC50 for inhibition of TCPTP (unknown origin) using pNPP as substrate to IC50 for inhibition of PTP1B (unknown origin) using pNPP as substrate. The method, boiled down:
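Both TCPTP and PTP1B IC50 values were measured by the same pNPP hydrolysis assay, derived by regression from triplicate dose-response data. The index is the TCPTP IC50 divided by the PTP1B IC50.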

SMILES strings stand for the structures. Calls of active or inactive are those of the source. The calls are words filed in the database; no cut-off is given here.

The term IC50 denotes the point on the concentration scale where inhibition reaches its midpoint. The low end stands for higher potency, the high end for lower potency. For orientation: Ki means a dissociation constant, usually derived from enzyme kinetics or from competition with a known ligand. A lower Ki goes with higher affinity.

Chain of Tyrosine-protein phosphatase non-receptor type 6 (P29350 whole entry): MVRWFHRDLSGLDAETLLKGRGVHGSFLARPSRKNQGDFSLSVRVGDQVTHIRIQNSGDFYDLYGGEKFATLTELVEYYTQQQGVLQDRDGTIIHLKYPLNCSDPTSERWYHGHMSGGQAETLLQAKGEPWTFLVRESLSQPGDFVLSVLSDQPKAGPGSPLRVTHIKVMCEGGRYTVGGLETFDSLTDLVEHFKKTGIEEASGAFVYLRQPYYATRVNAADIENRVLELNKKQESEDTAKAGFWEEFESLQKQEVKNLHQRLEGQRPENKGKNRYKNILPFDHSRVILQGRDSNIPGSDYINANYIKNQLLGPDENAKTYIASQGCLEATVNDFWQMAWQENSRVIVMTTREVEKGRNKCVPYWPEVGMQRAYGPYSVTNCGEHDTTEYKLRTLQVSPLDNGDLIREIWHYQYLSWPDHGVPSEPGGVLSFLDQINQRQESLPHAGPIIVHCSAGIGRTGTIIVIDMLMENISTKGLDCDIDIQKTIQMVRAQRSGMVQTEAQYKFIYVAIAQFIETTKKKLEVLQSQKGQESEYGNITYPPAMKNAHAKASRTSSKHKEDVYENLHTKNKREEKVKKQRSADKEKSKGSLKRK
Chain of Receptor-type tyrosine-protein phosphatase F (Homo sapiens) (P10586 whole entry): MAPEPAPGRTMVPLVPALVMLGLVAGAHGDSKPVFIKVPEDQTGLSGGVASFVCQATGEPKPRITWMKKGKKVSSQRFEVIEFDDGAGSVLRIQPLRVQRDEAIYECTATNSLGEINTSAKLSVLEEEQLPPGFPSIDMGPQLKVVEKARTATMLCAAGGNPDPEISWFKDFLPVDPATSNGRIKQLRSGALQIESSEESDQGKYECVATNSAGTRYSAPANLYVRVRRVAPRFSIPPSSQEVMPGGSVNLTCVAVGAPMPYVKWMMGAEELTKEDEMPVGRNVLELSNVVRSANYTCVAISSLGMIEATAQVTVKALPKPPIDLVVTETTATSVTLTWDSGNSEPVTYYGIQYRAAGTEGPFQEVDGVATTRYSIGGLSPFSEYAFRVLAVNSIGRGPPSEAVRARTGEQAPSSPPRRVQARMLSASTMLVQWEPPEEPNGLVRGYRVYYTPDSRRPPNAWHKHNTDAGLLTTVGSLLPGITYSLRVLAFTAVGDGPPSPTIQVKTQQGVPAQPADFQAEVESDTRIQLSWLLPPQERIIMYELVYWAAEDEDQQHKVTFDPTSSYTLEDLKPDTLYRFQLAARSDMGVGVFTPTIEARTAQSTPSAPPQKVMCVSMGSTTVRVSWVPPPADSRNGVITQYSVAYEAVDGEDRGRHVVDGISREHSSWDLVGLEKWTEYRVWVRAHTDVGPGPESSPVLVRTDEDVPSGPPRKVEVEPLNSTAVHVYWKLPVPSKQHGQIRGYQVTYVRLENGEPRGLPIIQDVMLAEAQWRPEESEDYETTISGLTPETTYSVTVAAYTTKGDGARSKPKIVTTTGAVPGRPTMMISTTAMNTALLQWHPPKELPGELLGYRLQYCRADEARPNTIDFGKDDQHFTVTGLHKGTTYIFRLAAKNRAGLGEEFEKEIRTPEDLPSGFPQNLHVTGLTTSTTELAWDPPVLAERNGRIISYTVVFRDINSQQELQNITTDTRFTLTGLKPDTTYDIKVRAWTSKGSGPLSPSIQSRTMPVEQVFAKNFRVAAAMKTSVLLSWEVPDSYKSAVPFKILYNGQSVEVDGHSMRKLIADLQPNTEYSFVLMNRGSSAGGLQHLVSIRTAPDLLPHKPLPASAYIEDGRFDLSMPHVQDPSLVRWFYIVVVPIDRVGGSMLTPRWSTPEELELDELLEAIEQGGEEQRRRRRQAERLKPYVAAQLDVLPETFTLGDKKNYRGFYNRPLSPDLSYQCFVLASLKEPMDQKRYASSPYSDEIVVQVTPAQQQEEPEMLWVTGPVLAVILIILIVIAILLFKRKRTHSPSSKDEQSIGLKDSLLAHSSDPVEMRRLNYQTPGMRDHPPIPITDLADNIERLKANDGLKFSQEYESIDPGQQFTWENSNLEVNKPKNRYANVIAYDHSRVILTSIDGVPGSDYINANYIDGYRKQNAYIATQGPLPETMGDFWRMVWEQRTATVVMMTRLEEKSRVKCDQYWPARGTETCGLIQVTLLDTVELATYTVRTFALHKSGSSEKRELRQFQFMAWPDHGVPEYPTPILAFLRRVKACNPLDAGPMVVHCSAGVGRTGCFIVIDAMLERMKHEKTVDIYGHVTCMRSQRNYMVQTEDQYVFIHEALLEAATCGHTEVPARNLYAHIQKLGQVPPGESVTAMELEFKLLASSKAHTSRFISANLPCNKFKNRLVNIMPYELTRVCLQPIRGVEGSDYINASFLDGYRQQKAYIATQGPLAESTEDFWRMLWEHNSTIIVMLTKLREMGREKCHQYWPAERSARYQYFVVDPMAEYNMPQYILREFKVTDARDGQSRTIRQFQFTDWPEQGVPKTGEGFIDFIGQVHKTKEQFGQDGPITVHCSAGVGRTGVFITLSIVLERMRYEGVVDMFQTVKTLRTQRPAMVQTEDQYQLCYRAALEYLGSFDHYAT

`O=C(O)CCCCN1C(=O)/C(=C/c2cn(-c3ccccc3)nc2-c2ccc(Cl)cc2Cl)SC1=S`: the inhibition result in experiment [1], in [8] and in [9] was “inactive” throughout. Also, the 50% inhibitory concentration (IC50) in experiment [2] turned out to be 5.77 µM; in experiment [4] it was 0.67 µM; in experiment [7] it was 28.1 µM. Further, the Ratio IC50 in experiment [3] is 2.5; in experiment [10], 2 to 9. Further, the TDI result in [5] was “inactive”. This compound had a Ki in experiment [6] of 0.31 µM.

The values above are taken from ChEMBL document CHEMBL4316629, “Discovery of 1,3-diphenyl-1H-pyrazole derivatives containing rhodanine-3-alkanoic acid groups as potential PTP1B inhibitors” (Bioorg Med Chem Lett, 2019).
